In brackets after ≈: the same amount, converted by molar mass.
How the values were obtained:
Escherichia coli = test: Antibacterial activity against aminoglycoside-susceptible Escherichia coli ATCC 25922 after 12 to 18 hrs; assay type: functional
In short: (§1)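 Broth microdilution MIC. Bacteria grown in Trypticase Soy broth at 35 °C for 1–2 h, then diluted with broth to an absorbance of 0.08–0.1 at 625 nm. This suspension was further diluted into broth and dispensed into 96-well plates containing 2-fold serial dilutions of compound. Plates were incubated 12–18 h at 35 °C. MIC is the lowest concentration inhibiting growth, repeated at least three times.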

Staphylococcus aureus [1] = test: Antibacterial activity against aminoglycoside-susceptible Staphylococcus aureus ATCC 25923 after 12 to 18 hrs; assay type: functional; in short: as §1
Klebsiella pneumoniae [2] = test: Antibacterial activity against aminoglycoside-susceptible Klebsiella pneumoniae ATCC 13883 after 12 to 18 hrs; assay type: functional; in short: as §1
Pseudomonas aeruginosa = test: Antibacterial activity against aminoglycoside-resistant Pseudomonas aeruginosa ATCC 27853 after 12 to 18 hrs; assay type: functional
In short: (§2)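 Broth microdilution MIC. Bacteria grown in Trypticase Soy broth at 35 °C for 1–2 h, then adjusted to absorbance 0.08–0.1 at 625 nm. This suspension was diluted into 10 mL broth and dispensed into wells, and 2-fold serial dilutions of compound were added. Plates were incubated at 35 °C for 12–18 h. MIC was the lowest concentration inhibiting growth, with at least three repeats.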

Staphylococcus aureus [3] = test: Antibacterial activity against aminoglycoside-resistant Staphylococcus aureus ATCC 33591 after 12 to 18 hrs; assay type: functional; in short: as §2
Klebsiella pneumoniae [4] = test: Antibacterial activity against aminoglycoside-resistant Klebsiella pneumoniae ATCC 700603 after 12 to 18 hrs

| Structure (SMILES) | MIC (Escherichia coli) [mg/L] | MIC (Staphylococcus aureus [1]) [mg/L] | MIC (Klebsiella pneumoniae [2]) [mg/L] | MIC (Pseudomonas aeruginosa) [mg/L] | MIC (Staphylococcus aureus [3]) [mg/L] | MIC (Klebsiella pneumoniae [4]) [mg/L] |
| --- | --- | --- | --- | --- | --- | --- |
| CCCCCCNC(=O)O[C@@H]1[C@@H](OC(=O)NCCCCCC)[C@H](N)C[C@H](N)[C@H]1O[C@@H]1CC[C@H](N)[C@@H](CN)O1 | 125 (≈ 229 µM) | 32 (≈ 58.7 µM) | 4 (≈ 7.34 µM) | 16 (≈ 29.4 µM) | 16 (≈ 29.4 µM) | ≥ 250 |
| CCCCCCNC(=O)O[C@@H]1[C@@H](O)[C@H](O[C@H]2O[C@H](CN)[C@@H](O)[C@H](O)[C@H]2N)[C@@H](N)C[C@H]1N | – | – | 16 (≈ 35.6 µM) | 64 (≈ 142 µM) | ≥ 250 | 125 (≈ 278 µM) |
| CCCCCCNC(=O)O[C@@H]1[C@@H](O)[C@H](O[C@H]2O[C@H](CN)CC[C@H]2N)[C@@H](N)C[C@H]1N | ≥ 250 | 125 (≈ 299 µM) | 16 (≈ 38.3 µM) | 16 (≈ 38.3 µM) | 64 (≈ 153 µM) | 125 (≈ 299 µM) |
| CCCCCCNC(=O)O[C@@H]1[C@@H](O)[C@H](O[C@@H]2CC[C@H](N)[C@@H](CN)O2)[C@@H](N)C[C@H]1N | ≥ 250 | 32 (≈ 76.6 µM) | 16 (≈ 38.3 µM) | 16 (≈ 38.3 µM) | 64 (≈ 153 µM) | ≥ 250 |
| CCCCCCNC(=O)O[C@@H]1[C@@H](OC(=O)NCCCCCC)[C@H](N)C[C@H](N)[C@H]1O[C@H]1O[C@H](CN)[C@@H](O)[C@H](O)[C@H]1N | – | – | 32 (≈ 55.5 µM) | 125 (≈ 217 µM) | 125 (≈ 217 µM) | 125 (≈ 217 µM) |
| NC[C@@H]1O[C@H](O[C@H]2[C@@H](O)[C@H](O[C@@H]3[C@@H](O)[C@H](N)C[C@H](N)[C@H]3O[C@H]3O[C@H](CN)[C@@H](O)[C@H](O)[C@H]3N)O[C@@H]2CO)[C@H](N)[C@@H](O)[C@@H]1O [FRAMYCETIN] | 4 (≈ 6.51 µM) | 1 (≈ 1.63 µM) | – | – | – | – |
| NC[C@H]1O[C@H](O[C@H]2[C@H](O)[C@@H](O[C@H]3O[C@H](CO)[C@@H](O)[C@H](N)[C@H]3O)[C@H](N)C[C@@H]2N)[C@H](O)[C@@H](O)[C@@H]1O [KANAMYCIN] | 4 (≈ 8.26 µM) | 2 (≈ 4.13 µM) | – | – | – | – |
| NC[C@H]1O[C@H](O[C@H]2[C@H](O)[C@@H](O)[C@H](N)C[C@@H]2N)[C@H](N)[C@@H](O)[C@@H]1O [NEAMINE] | 32 (≈ 99.3 µM) | 4 (≈ 12.4 µM) | 2 (≈ 6.2 µM) | 64 (≈ 199 µM) | 125 (≈ 388 µM) | 16 (≈ 49.6 µM) |

The next lines start with results.

| MIC (Escherichia coli) [mg/L] | MIC (Staphylococcus aureus [1]) [mg/L] | Structure (SMILES) | MIC (Klebsiella pneumoniae [2]) [mg/L] | MIC (Pseudomonas aeruginosa) [mg/L] | MIC (Staphylococcus aureus [3]) [mg/L] | MIC (Klebsiella pneumoniae [4]) [mg/L] |
| --- | --- | --- | --- | --- | --- | --- |
| 64 (≈ 141 µM) | 125 (≈ 276 µM) | NC[C@@H]1CC[C@@H](N)[C@@H](O[C@H]2[C@H](O)[C@@H](O[C@@H]3O[C@H](CO)[C@@H](O)[C@H](O)[C@H]3O)[C@H](N)C[C@@H]2N)O1 | – | – | – | – |
| ≥ 250 | ≥ 250 | NC[C@H]1O[C@H](O[C@H]2[C@H](O)[C@@H](O[C@@H]3O[C@H](CO)[C@@H](O)[C@H](O)[C@H]3O)[C@H](N)C[C@@H]2N)CC[C@@H]1N | – | – | – | – |
| 16 (≈ 36.7 µM) | 8 (≈ 18.4 µM) | C[C@H]1O[C@@H](O[C@@H]2[C@@H](O)[C@H](O[C@@H]3CC[C@H](N)[C@@H](CN)O3)[C@@H](N)C[C@H]2N)[C@H](O)[C@@H](N)[C@@H]1O | – | – | – | – |
| 16 (≈ 36.7 µM) | 4 (≈ 9.18 µM) | C[C@H]1O[C@@H](O[C@@H]2[C@@H](O)[C@H](N)C[C@H](N)[C@H]2O[C@H]2O[C@H](CN)CC[C@H]2N)[C@@H](O)[C@@H](O)[C@@H]1N | – | – | – | – |
| ≥ 250 | 64 (≈ 220 µM) | NC[C@H]1O[C@H](O[C@H]2[C@H](O)[C@@H](O)[C@H](N)C[C@@H]2N)CC[C@@H]1N | – | – | – | – |
| 125 (≈ 287 µM) | 125 (≈ 287 µM) | C[C@H]1O[C@@H](O[C@@H]2[C@@H](O)[C@H](N)C[C@H](N)[C@H]2O[C@@H]2CC[C@H](N)[C@@H](CN)O2)[C@@H](O)[C@@H](O)[C@@H]1N | – | – | – | – |
| 4 (≈ 9.49 µM) | 2 (≈ 4.75 µM) | NC[C@@H]1CC[C@@H](N)[C@@H](O[C@H]2[C@H](O)[C@@H](O[C@@H]3OC[C@@H](O)[C@H](N)[C@H]3O)[C@H](N)C[C@@H]2N)O1 | – | – | – | – |
| 32 (≈ 110 µM) | 16 (≈ 55.1 µM) | NC[C@@H]1CC[C@@H](N)[C@@H](O[C@H]2[C@H](O)[C@@H](O)[C@H](N)C[C@@H]2N)O1 [GENTAMINE C1A] | – | – | – | – |
